Laboratory results as given in ChEMBL document CHEMBL1777764, “Synthesis and evaluation of 1-(1H-indol-3-yl)ethanamine derivatives as new antibacterial agents” (Bioorg Med Chem, 2011).
Converted amounts (≈) assume the structure as drawn.

What was measured:
Staphylococcus aureus [1] = assay: Antibacterial activity against methicillin-resistant Staphylococcus aureus CIP 65.25 after 18 hrs by broth microdilution method; assay type: functional
Procedure, shortened: (§1)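 Broth microdilution following ISO 20776-1:2006 and CLSI M07-A8, in Mueller-Hinton broth. Inoculum was 10^6 cfu/ml, with compound serial dilutions spanning 2 to 128 ug/ml and a compound-free growth control well. Plates were incubated 18 h at 37 °C. MIC was the lowest concentration giving complete inhibition of visible growth. Each compound was tested at least twice.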

Staphylococcus aureus [2] = assay: Antibacterial activity against methicillin-resistant Staphylococcus aureus ATCC 33592 after 18 hrs by broth microdilution method; assay type: functional; procedure, shortened: as §1
Streptococcus pneumoniae [3] = assay: Antibacterial activity against Streptococcus pneumoniae ATCC 6303 after 18 hrs by broth microdilution method; assay type: functional; settings: ATCC 6303, 18 h
Procedure, shortened: (§2)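 MIC by broth microdilution per ISO 20776-1:2006 and CLSI M07-A8. Inoculum 10^6 cfu/ml in Mueller-Hinton broth […]. Compound serially diluted, final 2 to 128 ug/ml, duplicate rows, no-drug growth control. Read after 18 h at 37 °C as lowest concentration fully inhibiting visible growth. At least two experiments.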

Staphylococcus aureus [4] = assay: Antibacterial activity against Staphylococcus aureus ATCC 9144 after 18 hrs by broth microdilution method; assay type: functional
Procedure, shortened: (§3)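 MIC by broth microdilution per ISO 20776-1:2006 and CLSI M07-A8. Inoculum 10^6 cfu/ml in Mueller-Hinton broth with compound serially diluted, final concentrations 2 to 128 ug/ml, duplicate rows, no-drug growth control. Incubation 18 h at 37 °C. MIC taken as lowest concentration giving complete inhibition of visible growth. Each compound tested at least twice.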

Staphylococcus aureus [5] = assay: Antibacterial activity against Staphylococcus aureus CIP 103428 after 18 hrs by broth microdilution method; assay type: functional; procedure, shortened: as §3
[6] = system: Staphylococcus epidermidis; assay: Antibacterial activity against Staphylococcus epidermidis CIP 103627 after 18 hrs by broth microdilution method; assay type: functional; procedure, shortened: as §3
[7] = system: Staphylococcus epidermidis; assay: Antibacterial activity against Staphylococcus epidermidis ATCC 12228 after 18 hrs by broth microdilution method; assay type: functional; procedure, shortened: as §3
Staphylococcus aureus [8] = assay: Antibacterial activity against Staphylococcus aureus ATCC 25923 after 18 hrs by broth microdilution method; assay type: functional; procedure, shortened: as §3
KB [9] = assay: Cytotoxicity against human KB cells at 10 uM; assay type: cell-based
Staphylococcus aureus [10] = assay: Antibacterial activity against Staphylococcus aureus ATCC 6538 after 18 hrs by broth microdilution method; assay type: functional; procedure, shortened: as §3
Staphylococcus aureus [11] = assay: Antibacterial activity against Staphylococcus aureus ATCC 29213 after 18 hrs by broth microdilution method; assay type: functional; procedure, shortened: as §3
HCT-116 [12] = assay: Cytotoxicity against human HCT116 cells at 10 uM; assay type: cell-based; settings: hct-116, 10 µM
[13] = system: Staphylococcus epidermidis; assay: Antibacterial activity against Staphylococcus epidermidis CIP 81.55 after 18 hrs by broth microdilution method; assay type: functional; procedure, shortened: as §3
Staphylococcus aureus [14] = assay: Antibacterial activity against Staphylococcus aureus CIP 65.6 after 18 hrs by broth microdilution method; assay type: functional; procedure, shortened: as §3
MRC5 [15] = assay: Cytotoxicity against human MRC5 cells at 1 uM; assay type: cell-based; settings: mrc5, 1 µM
MRC5 [16] = assay: Cytotoxicity against human MRC5 cells at 10 uM; assay type: cell-based; settings: mrc5, 10 µM
Staphylococcus aureus [17] = assay: Antibacterial activity against vancomycin intermediate Staphylococcus aureus […] after 18 hrs by broth microdilution method; assay type: functional; procedure, shortened: as §1
KB [18] = assay: Cytotoxicity against human KB cells at 1 uM; assay type: cell-based
HCT-116 [19] = assay: Cytotoxicity against human HCT116 cells at 1 uM; assay type: cell-based; settings: hct-116, 1 µM
Streptococcus pneumoniae [20] = assay: Antibacterial activity against Streptococcus pneumoniae ATCC 49619 after 18 hrs by broth microdilution method; assay type: functional; settings: ATCC 49619, 18 h; procedure, shortened: as §2
Escherichia coli = assay: Antibacterial activity against Escherichia coli ATCC 25922 after 18 hrs by broth microdilution method; assay type: functional; procedure, shortened: as §1
Enterococcus faecium = assay: Antibacterial activity against Enterococcus faecium CIP 54.32 after 18 hrs by broth microdilution method; assay type: functional; settings: CIP 54.32, 18 h; procedure, shortened: as §1
Enterobacter cloacae = assay: microbe, parasite or virus in culture; settings: ATCC 13047, 18 h
Serratia marcescens = assay: microbe, parasite or virus in culture; settings: CIP 103551, 18 h
Acinetobacter baumannii = assay: microbe, parasite or virus in culture; settings: ATCC 19606 = CIP 70.34 = JCM 6841, 18 h
Pseudomonas aeruginosa = assay: microbe, parasite or virus in culture; settings: CIP 5933, 18 h
Enterococcus faecalis = assay: Antibacterial activity against Enterococcus faecalis ATCC 29212 after 18 hrs by broth microdilution method; assay type: functional; settings: ATCC 29212, 18 h; procedure, shortened: as §1
Streptococcus mitis = assay: Antibacterial activity against Streptococcus mitis CIP 103335 after 18 hrs by broth microdilution method; assay type: functional; settings: CIP 103335, 18 h
Procedure, shortened: as §1, with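 “broth […].” for “broth.”, “read after” for “incubated”, “with no” for “giving complete inhibition of”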

Streptococcus pyogenes = assay: Antibacterial activity against Streptococcus pyogenes CIP 104226 after 18 hrs by broth microdilution method; assay type: functional; settings: CIP 104226, 18 h; procedure, shortened: as §1
Klebsiella pneumoniae = assay: microbe, parasite or virus in culture; settings: ATCC 35657, 18 h
Streptococcus agalactiae = assay: Antibacterial activity against Streptococcus agalactiae ATCC 12400 after 18 hrs by broth microdilution method; assay type: functional; settings: ATCC 12400, 18 h; procedure, shortened: as §1
Haemophilus influenzae = assay: Antibacterial activity against Haemophilus influenzae ATCC 49766 after 18 hrs by broth microdilution method; assay type: functional; settings: ATCC 49766, 18 h
Procedure, shortened: as §1, with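 “broth […].” for “broth.”, “read after” for “incubated”, “with no” for “giving complete inhibition of”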

| Compound | MIC (Staphylococcus aureus [1]; CIP 65.25, 18 h) [mg/L] | MIC (Staphylococcus aureus [2]; ATCC 33592, 18 h) [mg/L] | MIC (Streptococcus pneumoniae [3]) [mg/L] | MIC (Staphylococcus aureus [4]; ATCC 9144, 18 h) [mg/L] | MIC (Staphylococcus aureus [5]; CIP 103428, 18 h) [mg/L] | MIC ([6]; CIP 103627, 18 h) [mg/L] | MIC ([7]; ATCC 12228, 18 h) [mg/L] | MIC (Staphylococcus aureus [8]; ATCC 25923, 18 h) [mg/L] | Activity (KB [9]) | MIC (Staphylococcus aureus [10]; ATCC 6538, 18 h) [mg/L] | MIC (Staphylococcus aureus [11]; ATCC 29213, 18 h) [mg/L] | Activity (HCT-116 [12]) | MIC ([13]; CIP 81.55, 18 h) [mg/L] | MIC (Staphylococcus aureus [14]; CIP 65.6, 18 h) [mg/L] | Activity (MRC5 [15]) | Activity (MRC5 [16]) | MIC (Staphylococcus aureus [17]) [mg/L] | Activity (KB [18]) | Activity (HCT-116 [19]) | MIC (Streptococcus pneumoniae [20]) [mg/L] | other results |
| --- | --- | --- | --- | --- | --- | --- | --- | --- | --- | --- | --- | --- | --- | --- | --- | --- | --- | --- | --- | --- | --- |
| CC(C)(C)OC(=O)NCC(c1c[nH]c2cc(Br)ccc12)N(O)Cc1ccccc1 (configuration not stated) | 16 (≈ 34.8 µM) | 16 (≈ 34.8 µM) | > 128 | 8 (≈ 17.4 µM) | 8 (≈ 17.4 µM) | 16 (≈ 34.8 µM) | 16 (≈ 34.8 µM) | 8 (≈ 17.4 µM) | Non-toxic | 8 (≈ 17.4 µM) | 8 (≈ 17.4 µM) | Non-toxic | 16 (≈ 34.8 µM) | 8 (≈ 17.4 µM) | Non-toxic | Non-toxic | 16 (≈ 34.8 µM) | Non-toxic | Non-toxic | > 128 |  |
| CC(C)(C)OC(=O)NCC(c1c[nH]c2ccc(Br)cc12)N(O)Cc1ccccc1 (configuration not stated) | 16 (≈ 34.8 µM) | 16 (≈ 34.8 µM) | 128 (≈ 278 µM) | 8 (≈ 17.4 µM) | 8 (≈ 17.4 µM) | 16 (≈ 34.8 µM) | 16 (≈ 34.8 µM) | 8 (≈ 17.4 µM) | Non-toxic | 8 (≈ 17.4 µM) | 8 (≈ 17.4 µM) | Non-toxic | 16 (≈ 34.8 µM) | 8 (≈ 17.4 µM) | Non-toxic | Non-toxic | 8 (≈ 17.4 µM) | Non-toxic | Non-toxic | 128 (≈ 278 µM) |  |
| GENTAMICIN |  |  |  |  |  |  |  |  |  |  |  |  |  |  |  |  | > 64 |  |  |  | MIC (Staphylococcus aureus [1]): 0.25 mg/L; MIC (Staphylococcus aureus [2]): 0.25 mg/L; MIC (Staphylococcus aureus [4]): 0.125 mg/L; MIC (Staphylococcus aureus [5]): 0.125 mg/L; MIC [6]: 0.125 mg/L; MIC [7]: 0.125 mg/L; MIC (Staphylococcus aureus [8]): 0.125 mg/L; MIC (Staphylococcus aureus [10]): 0.125 mg/L; MIC (Escherichia coli): 1 mg/L; MIC (Staphylococcus aureus [11]): 0.125 mg/L; MIC [13]: 0.125 mg/L; MIC (Staphylococcus aureus [14]): 0.125 mg/L |
| Cl.Cl.NCC(NO)c1c[nH]c2cc(Br)ccc12 (configuration not stated) | 16 | 16 | 64 | 16 | 16 | 16 | 16 | 16 | Non-toxic | 16 | 16 | Non-toxic | 16 | 16 | Non-toxic | Non-toxic | 16 | Non-toxic | Non-toxic | 64 | MIC (Enterococcus faecium): > 128 mg/L; MIC (Enterobacter cloacae): 64 mg/L; MIC (Serratia marcescens): 64 mg/L; MIC (Acinetobacter baumannii): 64 mg/L; MIC (Pseudomonas aeruginosa): 64 mg/L; MIC (Escherichia coli; ATCC 25922, 18 h): 32 mg/L; MIC (Enterococcus faecalis): > 128 mg/L; MIC (Streptococcus mitis): 128 mg/L; MIC (Streptococcus pyogenes): 128 mg/L; MIC (Klebsiella pneumoniae): 64 mg/L; MIC (Streptococcus agalactiae): 128 mg/L |
| CC(NO)c1c[nH]c2ccc(I)cc12 (configuration not stated) |  |  |  | 64 (≈ 212 µM) | 64 (≈ 212 µM) | 32 (≈ 106 µM) | 32 (≈ 106 µM) | 64 (≈ 212 µM) | Non-toxic | 64 (≈ 212 µM) | 64 (≈ 212 µM) | Non-toxic | 32 (≈ 106 µM) | 64 (≈ 212 µM) | Non-toxic | Non-toxic |  | Non-toxic | Non-toxic |  |  |
| CO/N=C(\C(=O)N[C@@H]1C(=O)N2C(C(=O)O)=C(COC(C)=O)CS[C@H]12)c1csc(N)n1 [CEFOTAXIME] |  |  | 0.125 (≈ 0.274 µM) |  |  |  |  |  |  |  |  |  |  |  |  |  |  |  |  | 0.125 (≈ 0.274 µM) | MIC (Enterococcus faecium): 0.5 mg/L (≈ 1.1 µM); MIC (Enterococcus faecalis): 0.5 mg/L (≈ 1.1 µM); MIC (Streptococcus mitis): 0.016 mg/L (≈ 0.0351 µM); MIC (Streptococcus pyogenes): 0.016 mg/L (≈ 0.0351 µM); MIC (Haemophilus influenzae): 0.032 mg/L (≈ 0.0703 µM); MIC (Streptococcus agalactiae): 0.016 mg/L (≈ 0.0351 µM) |
